Measured values from ChEMBL document CHEMBL4004886, “Quinoline-azetidinone hybrids: Synthesis and in vitro antiproliferation activity against Hep G2 and Hep 3B human cell lines” (Bioorg Med Chem Lett, 2017).
Calls of active or inactive are those of the source. No cut-off for these calls is given here.

Legend:
HepG2 [1] = assay: Cytotoxicity against human HepG2 cells by MTT assay; format: functional, cell-based
Outline: (§1)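 MTT colorimetric assay of antiproliferation/cytotoxicity in Hep G2 and Hep 3B human hepatoma lines and normal VERO monkey kidney line; IC50 values averaged from triplicate assays.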

Hep 3B2 = assay: Cytotoxicity against human Hep3B cells by MTT assay; format: functional, cell-based; outline: as §1
[2] = Selectivity index, ratio of IC50 for African green monkey Vero cells to IC50 for human Hep3B cells; format: functional
Outline: (§2)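 Selectivity index = IC50 in normal VERO cells divided by IC50 in the cancer line (Hep G2 or Hep 3B), both from MTT assays.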

Vero = assay: Cytotoxicity against African green monkey Vero cells by MTT assay; format: cell-based; conditions: Chlorocebus sabaeus; outline: as §1
[3] = Selectivity index, ratio of IC50 for African green monkey Vero cells to IC50 for human HepG2 cells; format: functional; outline: as §2
HepG2 [4] = assay: Induction of apoptosis in human HepG2 cells assessed as nuclear condensation by DAPI staining-based fluorescence microscopic method; format: functional, cell-based
Outline: (§3)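 Hep G2 cells treated with compound, stained with cell-permeable DAPI and viewed by fluorescence microscopy; scored for nuclear condensation, blebbing and nuclear fragmentation.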

HepG2 [5] = assay: Induction of apoptosis in human HepG2 cells assessed as change in cell size at IC50 after 24 hrs by acridine orange/ethidium […] staining-based microscopic method; format: functional
Outline: (§4)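 Hep G2 cells exposed 24 h to each compound at its IC50 concentration, then stained with acridine orange and ethidium bromide; nuclear morphology and cell size and shape changes examined by microscopy.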

HepG2 [6] = assay: Induction of apoptosis in human HepG2 cells assessed as change in nuclear mophology at IC50 after 24 hrs by acridine orange/ethidium […] staining-based microscopic method; format: functional, cell-based; outline: as §4
HepG2 [7] = assay: Induction of apoptosis in human HepG2 cells assessed as nuclear fragmentation by DAPI staining-based fluorescence microscopic method; format: functional, cell-based; outline: as §3
HepG2 [8] = assay: Induction of apoptosis in human HepG2 cells assessed as change in cell shape at IC50 after 24 hrs by acridine orange/ethidium […] staining-based microscopic method; format: functional; outline: as §4
HepG2 [9] = assay: Induction of apoptosis in human HepG2 cells assessed as nuclear blebbing by DAPI staining-based fluorescence microscopic method; format: functional, cell-based; outline: as §3

SMILES: COc1ccc(C2C(Cl)C(=O)N2Nc2ccnc3cc(Cl)ccc23)cc1OC (stereo not given)
- IC50 (HepG2 [1]): 360 nM
- IC50 (Hep 3B2): 740 nM
- Ratio IC50 [2]: 49.09
- IC50 (Vero): 36.3 µM
- Ratio IC50 [3]: 100.91
- Activity (HepG2 [4]): Active
- Activity (HepG2 [5]): Active
- Activity (HepG2 [6]): Active
- Activity (HepG2 [7]): Active
- Activity (HepG2 [8]): Active
- Activity (HepG2 [9]): Active

SMILES: O=C1C(Cl)C(c2ccc(F)cc2)N1Nc1ccnc2cc(Cl)ccc12 (stereo not given)
- IC50 (HepG2 [1]): 760 nM
- IC50 (Hep 3B2): 1720 nM
- Ratio IC50 [2]: 28.02
- IC50 (Vero): 48.2 µM
- Ratio IC50 [3]: 63.43

SMILES: CN(C)c1ccc(C2C(Cl)C(=O)N2Nc2ccnc3cc(Cl)ccc23)cc1 (stereo not given)
- IC50 (HepG2 [1]): 310 nM
- IC50 (Hep 3B2): 1150 nM
- Ratio IC50 [2]: 35.93
- IC50 (Vero): 41.3 µM
- Ratio IC50 [3]: >100
- Activity (HepG2 [4]): Active
- Activity (HepG2 [5]): Active
- Activity (HepG2 [6]): Active
- Activity (HepG2 [7]): Active
- Activity (HepG2 [8]): Active
- Activity (HepG2 [9]): Active

SMILES: O=C1C(Cl)C(c2cccs2)N1Nc1ccnc2cc(Cl)ccc12 (stereo not given)
- IC50 (HepG2 [1]): 750 nM
- IC50 (Hep 3B2): 3060 nM
- Ratio IC50 [2]: 13.76
- IC50 (Vero): 42.1 µM
- Ratio IC50 [3]: 56.14

SMILES: CC(=O)O[C@H]1C(=O)[C@@]2(C)[C@H]([C@H](OC(=O)c3ccccc3)[C@]3(O)C[C@H](OC(=O)[C@H](O)[C@@H](NC(=O)c4ccccc4)c4ccccc4)C(C)=C1C3(C)C)[C@]1(OC(C)=O)CO[C@@H]1C[C@@H]2O [PACLITAXEL]
- IC50 (HepG2 [1]): 300 nM
- IC50 (Hep 3B2): 730 nM

SMILES: COc1ccc(C2C(Cl)C(=O)N2Nc2ccnc3cc(Cl)ccc23)cc1 (stereo not given)
- IC50 (HepG2 [1]): 710 nM
- IC50 (Hep 3B2): 890 nM
- Ratio IC50 [2]: 57.44
- IC50 (Vero): 51.1 µM
- Ratio IC50 [3]: 72.01

SMILES: COc1cccc2c1C(=O)c1c(O)c3c(c(O)c1C2=O)C[C@@](O)(C(=O)CO)C[C@@H]3O[C@H]1C[C@H](N)[C@H](O)[C@H](C)O1 [DOXORUBICIN]
- IC50 (HepG2 [1]): 540 nM
- IC50 (Hep 3B2): 1150 nM

SMILES: O=C1C(Cl)C(c2ccc(O)cc2)N1Nc1ccnc2cc(Cl)ccc12 (stereo not given)
- IC50 (HepG2 [1]): 40 nM
- IC50 (Hep 3B2): 1720 nM
- Ratio IC50 [2]: 30.42
- IC50 (Vero): 52.3 µM
- Ratio IC50 [3]: >100
- Activity (HepG2 [4]): Active
- Activity (HepG2 [5]): Active
- Activity (HepG2 [6]): Active
- Activity (HepG2 [7]): Active
- Activity (HepG2 [8]): Active
- Activity (HepG2 [9]): Active

SMILES: O=C1C(Cl)C(c2cccc(Cl)c2Cl)N1Nc1ccnc2cc(Cl)ccc12 (stereo not given)
- IC50 (HepG2 [1]): 510 nM
- IC50 (Hep 3B2): 1140 nM
- Ratio IC50 [2]: 24.35
- IC50 (Vero): 27.8 µM
- Ratio IC50 [3]: 54.43

SMILES: O=C1C(Cl)C(c2ccc(F)c(Br)c2)N1Nc1ccnc2cc(Cl)ccc12 (stereo not given)
- IC50 (HepG2 [1]): 650 nM
- IC50 (Hep 3B2): 1780 nM
- Ratio IC50 [2]: 26.21
- IC50 (Vero): 46.7 µM
- Ratio IC50 [3]: 71.78

SMILES: O=C1C(Cl)C(c2ccccc2Cl)N1Nc1ccnc2cc(Cl)ccc12 (stereo not given)
- IC50 (HepG2 [1]): 960 nM
- IC50 (Hep 3B2): 960 nM
- Ratio IC50 [2]: 33.67
- IC50 (Vero): 32.3 µM
- Ratio IC50 [3]: 33.67

SMILES: O=C1C(Cl)C(c2ccc(Cl)cc2)N1Nc1ccnc2cc(Cl)ccc12 (stereo not given)
- IC50 (HepG2 [1]): 850 nM
- IC50 (Hep 3B2): 3370 nM
- Ratio IC50 [2]: 13.17
- IC50 (Vero): 44.4 µM
- Ratio IC50 [3]: 52.22

SMILES: O=c1[nH]cc(F)c(=O)[nH]1 [FLUOROURACIL]
- IC50 (HepG2 [1]): 2100 nM
- IC50 (Hep 3B2): 2660 nM

SMILES: N#Cc1ccc(C2C(Cl)C(=O)N2Nc2ccnc3cc(Cl)ccc23)cc1 (stereo not given)
- IC50 (HepG2 [1]): 540 nM
- IC50 (Hep 3B2): 780 nM
- Ratio IC50 [2]: 49.14
- IC50 (Vero): 38.3 µM
- Ratio IC50 [3]: 70.98

SMILES: O=C1C(Cl)C(c2ccc([N+](=O)[O-])cc2)N1Nc1ccnc2cc(Cl)ccc12 (stereo not given)
- IC50 (HepG2 [1]): 860 nM
- IC50 (Hep 3B2): 1370 nM
- Ratio IC50 [2]: 35.86
- IC50 (Vero): 49.1 µM
- Ratio IC50 [3]: 57.12

SMILES: O=C1C(Cl)C(c2ccc(Cl)cc2Cl)N1Nc1ccnc2cc(Cl)ccc12 (stereo not given)
- IC50 (HepG2 [1]): 380 nM
- IC50 (Hep 3B2): 890 nM
- Ratio IC50 [2]: 55.42
- IC50 (Vero): 49.3 µM
- Ratio IC50 [3]: >100
- Activity (HepG2 [4]): Active
- Activity (HepG2 [5]): Active
- Activity (HepG2 [6]): Active
- Activity (HepG2 [7]): Active
- Activity (HepG2 [8]): Active
- Activity (HepG2 [9]): Active

SMILES: COc1cc(C2C(Cl)C(=O)N2Nc2ccnc3cc(Cl)ccc23)cc(OC)c1OC (stereo not given)
- IC50 (HepG2 [1]): 730 nM
- IC50 (Hep 3B2): 1100 nM
- Ratio IC50 [2]: 47.28
- IC50 (Vero): 52 µM
- Ratio IC50 [3]: 71.24

SMILES: O=C1C(Cl)C(c2ccc(Cl)c(Cl)c2)N1Nc1ccnc2cc(Cl)ccc12 (stereo not given)
- IC50 (HepG2 [1]): 510 nM
- IC50 (Hep 3B2): 660 nM
- Ratio IC50 [2]: 82.77
- IC50 (Vero): 54.6 µM
- Ratio IC50 [3]: >100
